# KCNQ1 act = potentiators or activators of KCNQ1 channel, primary screen, cell-based, thallium flux, high-throughput; CHO-K1 KCNQ1, thallium flux FluxOR fluorescence; active compounds read high; hit rate 0.35% among 310,000; AID 2648, 2010; Potassium voltage-gated channel subfamily KQT member 1 (Homo sapiens), P51787; B-score at 10 µM;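 active = fluorescence ratio B-score, a plate-corrected score, at least three library SD, with initial intensity B-score within 5 SD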
#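 assay system = KCNQ1-transfected CHO-K1 cells | medium = assay buffer with matched DMSO | probe or stimulus = depolarizing K+/Tl+ stimulus, K2SO4 and Tl2SO4 each 12.5 mM in 5x stock | dosing = single dose | incubation = dye 90 min, compound 20 min, room temperature | detection = kinetic FluxOR fluorescence, 10 s baseline plus 110 s post-stimulus | evaluation = ratio B score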
# SUMO Mot1 rescue = yeast Mot1-301 growth rescue at high temperature, primary screen, SUMOylation pathway inhibitor project, S. cerevisiae, ATP luminescence, 38.5C; S. cerevisiae Mot1-301 growth rescue; percent above DMSO median, 100 means doubled; growth rescue, % at 18.8 µM; hit rate 1% among 320,000; AID 2716, 2010;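 active = every valid replicate shows activation above 250% relative to neutral control wells; inactive = the rest, any valid replicate at or below 250%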;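 note: OY570 slx delta 5 strain wells were the positive control but not used for scaling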
# KCC2 mod = KCC2 cotransporter modulators, thallium flux, primary screen, cell-based, HEK293 KCC2, FluoZin-2 fluorescence, MLSMR; Solute carrier family 12 member 5 (Homo sapiens), Q9H2X9; KCC2 cells, thallium flux FluoZin-2 fluorescence; B-score of Tl+ flux slope (higher = more flux/activation; lower = inhibition) at 10 µM; hit rate 2.2% among 190,000;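 active = thallium flux slope and its plate-corrected score both differing from the plate sample mean at a set confidence after two filtering rounds, in either direction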;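 note: slope of fluorescence scaled to starting intensity during 10 to 20 s after thallium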
# Target sequence (Q9H2X9 whole entry, looked up): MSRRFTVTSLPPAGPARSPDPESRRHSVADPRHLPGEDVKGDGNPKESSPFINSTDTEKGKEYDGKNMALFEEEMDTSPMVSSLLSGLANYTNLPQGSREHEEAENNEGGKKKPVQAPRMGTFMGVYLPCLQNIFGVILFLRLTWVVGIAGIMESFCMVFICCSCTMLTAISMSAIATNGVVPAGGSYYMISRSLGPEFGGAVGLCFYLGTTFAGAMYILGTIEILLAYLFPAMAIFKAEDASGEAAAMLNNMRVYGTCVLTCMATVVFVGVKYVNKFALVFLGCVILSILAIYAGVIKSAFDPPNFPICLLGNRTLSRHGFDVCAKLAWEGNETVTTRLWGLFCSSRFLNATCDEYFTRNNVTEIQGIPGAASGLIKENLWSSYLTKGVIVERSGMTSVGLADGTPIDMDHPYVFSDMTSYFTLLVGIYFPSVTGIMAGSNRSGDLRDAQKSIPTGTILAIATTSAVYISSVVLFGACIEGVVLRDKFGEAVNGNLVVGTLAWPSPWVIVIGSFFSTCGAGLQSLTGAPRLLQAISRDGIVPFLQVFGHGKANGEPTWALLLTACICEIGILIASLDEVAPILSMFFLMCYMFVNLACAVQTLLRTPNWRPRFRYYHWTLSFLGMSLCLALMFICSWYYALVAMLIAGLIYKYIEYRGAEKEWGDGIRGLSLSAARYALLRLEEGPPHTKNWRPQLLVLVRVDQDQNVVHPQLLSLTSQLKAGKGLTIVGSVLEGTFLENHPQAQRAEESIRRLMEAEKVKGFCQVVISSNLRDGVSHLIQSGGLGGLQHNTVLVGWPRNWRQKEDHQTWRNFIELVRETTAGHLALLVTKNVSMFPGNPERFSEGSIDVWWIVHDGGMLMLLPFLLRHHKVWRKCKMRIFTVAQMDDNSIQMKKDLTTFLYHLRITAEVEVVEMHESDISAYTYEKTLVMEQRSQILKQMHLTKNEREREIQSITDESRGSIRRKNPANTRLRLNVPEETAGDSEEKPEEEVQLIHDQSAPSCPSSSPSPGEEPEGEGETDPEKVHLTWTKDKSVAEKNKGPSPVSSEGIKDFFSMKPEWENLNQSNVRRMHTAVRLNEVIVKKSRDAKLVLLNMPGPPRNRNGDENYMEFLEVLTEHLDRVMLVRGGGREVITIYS
# KCNQ1 block = inhibitors of human KCNQ1 channel, primary screen, cell-based, thallium flux, high-throughput; Potassium voltage-gated channel subfamily KQT member 1 (Homo sapiens), P51787; CHO-K1 KCNQ1, FluxOR thallium flux fluorescence; active compounds read high; B-score at 10 µM; hit rate 1.3% among 310,000;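 active = compounds whose thallium flux B-score, printed positive for inhibition, exceeds three library SD while starting fluorescence stays within three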;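 note: channel opened by potassium depolarization with thallium stimulus after 20 min compound exposure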
# hERG rescue = hERG rescue from dofetilide block, primary screen, cell-based, CHO-hERG, FluxOR thallium flux, dofetilide IC70 | AID 1511, 2009 | hit rate 0.51% among 310,000 | activation (rescue from dofetilide block), less the hit threshold, % at 10 µM | dofetilide IC70 present | Voltage-gated inwardly rectifying potassium channel KCNH2 (Homo sapiens), Q12809;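 active = activation above the mean of controls blocked by dofetilide plus 5 SD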;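 note: thallium influx through hERG after potassium depolarization seen as dye fluorescence rise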
# AI-2 QS mod = Vibrio harveyi AI-2 quorum sensing modulators, primary screen, JMH597 strain, luminescence/OD600 ratio | Vibrio harveyi JMH597 AI-2 luminescence/OD600 ratio, 9 h; active compounds read low; strain lacks LuxN and CqsS sensors; 0 = neutral-control median | hit rate 0.4% among 300,000 | activity change, % at 7.5 µM; in the data active = activity change below about -75%, passing the limit was not always enough;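 note: luminescence divided by OD600 gain over 9 h not by final OD600 alone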
# Yeast Mot1 SUMO = growth restoration of Mot1-301 yeast on galactose, dose response, SUMO pathway inhibitor project, whole organism, S. cerevisiae, ATP luminescence, cherry-picked samples | shares compounds with SUMO Mot1 rescue | S. cerevisiae Mot1-301 galactose growth, 24 h; -100 = growth of slx-deleted rescue strain | growth activity, percent, % at 42 µM | 2,300 tested, under 10 active | AID 493004, 2010;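 active = Signal drops as the depositor expects, and the fitted half-maximal dose is no more than ten times the top valid tested dose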;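 note: more negative values mean stronger growth rescue toward the control strain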
# An asterisk follows results filed as active; i = inactive; . = not tested or not shown; + = active, no number; [ ] = another dose, or the depositor's remark. A selection: hits, their analogues and other compounds. The true share with any hit is near 4.2%.
SMILES,KCNQ1 act,SUMO Mot1 rescue,KCC2 mod,KCNQ1 block,hERG rescue,AI-2 QS mod,Yeast Mot1 SUMO
CN(C=O)CP(=O)(O)CN(C)C=O,i,569.9*,0.223,i,-2.8,0.2,0.1
O=C(O)C1C(C(=O)O)C2(Cl)C(Cl)=C(Cl)C1(Cl)C2(Cl)Cl (centres undefined),.,400.4*,.,.,.,.,0.7
COC(=O)c1cn(C(=O)c2cccc3ccccc23)c2ccccc12,i,490.0*,0.0262,i,-13.6,4.9,-0.6
Cc1cc(OCCN2CC2)c2ccccc2n1,i,-7.3,-0.0644,i,-7.6,2.9,.
Cc1cccc(N/N=C/c2c(O)[nH]c(=S)[nH]c2=O)c1,i,376.3*,.,i,-10.0,3.9,0.1
O=C1/C(=C/c2cc3c(cc2Cl)OCO3)N2CCC1CC2,i,-13.5,-0.0419,i,-9.7,9.7,.
O=C1CCCN1CC#CCN1CCCC1,i,-10.0,0.186,i,-6.0,19.3,.
CCOP(=O)(OCC)C(NC(=O)c1cccc([N+](=O)[O-])c1)C(Cl)(Cl)Cl (centres undefined),i,710.2*,1.44,i,-4.1,-1.2,0.4
COC(=O)C1CN(C#N)N(c2ccc(Cl)cc2)C12c1ccccc1-c1ccccc12 (centres undefined),i,792.2*,-0.0537,i,-4.6,-0.8,-1.6
CCC(=Nc1ccc2c(c1)CCC2)c1c(O)n(-c2ccc(OC)cc2)c(=O)[nH]c1=O,i,-3.3,0.341,i,-5.0,20.2,.
CCNC(=O)NC(=O)C(C)OC(=O)c1c(C)nn(Cc2ccccc2Cl)c1Cl (centres undefined),i,-0.3,-0.102,i,-4.8,31.3,.
Cc1cc(Oc2cc(NN3CCCCC3)c([N+](=O)[O-])cc2[N+](=O)[O-])ccc1[N+](=O)[O-],i,751.8*,.,i,-12.3,15.3,0.4
C[n+]1c(-c2ccccc2)cc(CCCCc2cc(-c3ccccc3)[n+](C)c(-c3ccccc3)c2)cc1-c1ccccc1,i,368.5*,0.759,7*,-20.6,13.0,-0.6
Cc1ccc(O)c(C)c1,.,388.9*,.,.,.,.,1.2
CN1C(=O)C(=Cc2cn(CC(=O)N3CCCC3)c3ccccc23)C(=O)N(C)C1=O,i,+,.,i,-2.8,8.6,0.5
C[C@H](NC(=O)N1C[C@H]2C[C@@H](C1)c1cccc(=O)n1C2)C(=O)Nc1ccccc1F,i,52.9,.,i,-4.0,17.7,.
CC(C)C12CN3CC(C(C)C)(CN(C1)C3c1cccnc1)C2=O (centres undefined),i,30.6,0.248,i,-6.1,14.3,.
Cn1cc(C(=O)Cc2ccccc2)c2ccccc21,i,671.3*,0.707,i,-3.6,17.1,0.6
CCn1c(C)c(C(=O)Nc2ccc(OC)cc2)c2cc(OC)ccc21,i,143.8,.,i,-3.4,26.8,.
Cc1ccc(OCCOc2cccc(C=C3C(=O)NC(=O)NC3=O)c2)c(C)c1,i,-0.7,.,i,-3.2,16.1,.
CC1CN=C(NCc2ccccc2)S1 (centres undefined),i,679.5*,0.856,i,-15.7,12.2,0.1
Cc1cc(C)n(CCOC(=O)C2C(C=C(Cl)Cl)C2(C)C)n1 (centres undefined),i,905.5*,-0.318,i,-4.4,18.5,0.4
COc1ccccc1-n1c(-c2ccccc2)nc2ccccc2c1=O,i,.,.,i,-4.3,3.2,.
CC1(C)C(C(=O)N2CCN(c3ccc(Cl)cc3)CC2)C1(C)C,i,-8.8,.,i,-7.5,31.4,.
CN1CCN2c3ccc(N)cc3CC3(C(=O)NC(=O)NC3=O)C2C1 (centres undefined),i,.,0.0795,i,-13.2,38.5,.
SMILES,KCNQ1 act,SUMO Mot1 rescue,KCC2 mod,KCNQ1 block,hERG rescue,AI-2 QS mod,Yeast Mot1 SUMO
CCOP(=O)(OCC)C(NC(=O)c1ccccc1C)C(Cl)(Cl)Cl (centres undefined),i,-17.5,0.842,i,-3.7,11.4,.
CC1CN=C(NCc2ccccc2Cl)S1 (centres undefined),i,-3.0,.,i,-3.7,11.5,.
COc1ccc(OC)c(N=Cc2c(O)[nH]c(=O)[nH]c2=O)c1,i,-10.5,.,i,-5.5,5.8,.
C=C1C2C[C@@]3([C@@H]1O)[C@@H](C[C@@H]2O)[C@@]12C4[C@@H]3C[C@@H]1[C@@](C)(CC[C@@H]2O)CN4CC,.,405.1*,.,.,.,.,0.5
CC(=O)N1CC(=O)Nc2ccc(Cl)cc2C1c1ccccc1 (centres undefined),i,+,.,i,-2.7,19.0,1.0
N=Cc1c(O)n(-c2ccccc2)c(=O)n(-c2ccccc2)c1=O,i,65.4,1.18,i,-9.0,19.7,.
O=C(O)c1cc(Oc2ccc(C(F)(F)F)cc2Cl)ccc1[N+](=O)[O-],i,513.6*,.,i,-5.8,20.7,0.2
Cc1cccc(N=Nc2ccc(N(C)C)cc2)c1,i,735.6*,.,i,0.4,27.0,0.5
OC[C@@H](O)CCl,i,360.1*,.,i,-4.2,8.6,0.3
CC(=O)C1(c2ccccc2)CCNCC1,i,706.2*,.,i,-1.1,36.9,0.4[21 µM]
Cc1cccc(C#N)c1,.,239.6,.,.,.,.,.
Cc1cc(C(=O)OCC(=O)Nc2ccc(F)cc2)c(C)n1C1CC1,.,-3.6,.,.,.,.,.
O=C(O)C1(c2ccc(Cl)cc2)CCC1,i,.,-0.55,i,0.1,20.8,.
O=[N+]([O-])c1ccccc1CN1CC=C(c2ccc(F)cc2)CC1,i,+,.,i,-6.8,3.9,0.8
CC(C)(O)C(=O)Nc1ccc([N+](=O)[O-])c(C(F)(F)F)c1,.,-20.2,.,.,.,.,.
CCCCCn1c(=O)c(C(=O)NC(C)c2ccccc2)c(O)c2ccccc21 (centres undefined),i,16.8,.,i,-2.5,19.7,.
O=[N+]([O-])c1ccc(N2CCCC2)c(F)c1Br,i,-5.6,-0.491,i,-3.8,20.7,.
COc1ccccc1-n1c(O)c(/C=C2\C=Nc3ccccc32)c(=O)[nH]c1=O,i,561.5*,.,i,-5.2,10.7,0.3
CCOP(=O)(OCC)C(NC(=O)c1cccc(C)c1)C(Cl)(Cl)Cl (centres undefined),i,971.2*,-0.315,i,-0.3,17.5,-0.3
COc1ccc(N/N=C/c2c(O)n(-c3cccc(C)c3)c(=O)[nH]c2=O)cc1,i,216.3,-0.014,i,-7.0,17.2,.

# Compound activity (PubChem)
